Compound activity: PubChem BioAssay, The Scripps Research Institute Molecular Screening Center
Rows were chosen to be rich in hits. Some 4.6% of all compounds tested hit in one or more screens of this group.
CHO parental Ca: counter-screen: ATP calcium response change in parental CHO cells; parental CHO-K1, ATP-induced calcium, Fluo-8 fluorescence; inhibition, % at 5.6 µM; actives 0.63% (n = 330,000);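 active = inhibition above that plate's mean sample inhibition plus 3 SD, cut at about 26% in these data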;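 also: 0% = ATP-challenged DMSO wells and 100% = DMSO wells without ATP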
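Assay system: untransfected parental CHO cell line. Also added: ATP agonist challenge. Dosing: one dose, 5.6 µM nominal. Measured by: Fluo-8 fluorescence. Read-out: % inhibition. Benchmarks: ATP wells versus no-ATP DMSO wells. Repeats: no replicates.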
TAAR1 antag: human TAAR1 antagonism. Q96RJ0. CHO RD-HGA16 TAAR1, Fluo-8 calcium fluorescence, antagonist. inhibition, % at 3 µM. actives 1.5% (n = 360,000). AID 624466;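 active = inhibition above a per-plate cutoff, the mean inhibition of test compounds on that plate plus 3 SD, cut at about 49% in these data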;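 also: 0% = DMSO plus EC80 beta-PEA response and 100% = DMSO alone without agonist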
Target sequence (Q96RJ0 whole entry, looked up): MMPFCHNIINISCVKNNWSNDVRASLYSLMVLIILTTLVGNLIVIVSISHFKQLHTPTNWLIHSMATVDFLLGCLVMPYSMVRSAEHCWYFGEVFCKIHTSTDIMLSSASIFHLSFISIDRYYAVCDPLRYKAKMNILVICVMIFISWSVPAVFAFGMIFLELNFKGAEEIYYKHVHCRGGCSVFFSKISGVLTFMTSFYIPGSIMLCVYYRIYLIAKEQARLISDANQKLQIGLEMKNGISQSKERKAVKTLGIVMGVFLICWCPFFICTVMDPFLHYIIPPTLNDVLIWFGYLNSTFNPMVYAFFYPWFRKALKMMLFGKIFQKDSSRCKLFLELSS
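Assay system: RD-HGA16 CHO cells with stable hTAAR1 and Gα16 / Reagent: EC80 β-phenethylamine stimulus / Doses: 3 µM, single point / Timing: dye loading 75 min at 37 °C, then 30 min room temperature / Measured by: Fluo-8 intracellular calcium dye fluorescence, real-time kinetic reads / Controls: vehicle wells and EC80 agonist wells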
GPR7 antagonist: blocks human GPR7 receptor signaling; P48145; AID 1861; GPR7-expressing cells, fluorescence antagonist assay; actives 1.1% (n = 290,000); inhibition, % at 4.4 µM; in the data active = inhibition above about 16%, passing the limit was not always enough;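 also: cells stimulated with the agonist NPW; 0% = agonist with vehicle and 100% = vehicle without agonist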
Target sequence (P48145 whole entry, looked up): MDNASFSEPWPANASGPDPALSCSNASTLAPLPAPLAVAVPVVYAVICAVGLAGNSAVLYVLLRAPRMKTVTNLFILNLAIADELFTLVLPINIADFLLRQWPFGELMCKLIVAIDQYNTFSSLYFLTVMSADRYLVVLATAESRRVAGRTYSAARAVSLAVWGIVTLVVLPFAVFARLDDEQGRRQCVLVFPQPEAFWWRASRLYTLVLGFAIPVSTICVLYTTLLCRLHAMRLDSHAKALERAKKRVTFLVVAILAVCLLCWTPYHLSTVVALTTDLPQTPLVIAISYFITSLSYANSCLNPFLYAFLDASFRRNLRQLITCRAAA
OX1R antag-1: antagonists of human orexin 1 receptor; O43613; CHO/OX1R cells, Fluo-8 calcium fluorescence, orexin A; inhibition, % at 5 µM; actives 0.43% (n = 330,000); AID 434989;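 active = inhibition above its plate's threshold, mean inhibition of all tested compounds on the plate plus 3 SD, cut at about 37% in these data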;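 also: 0% = orexin A challenge wells and 100% = SB-334867-A antagonist wells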
OX1R antag-2: antagonists of human orexin 1 receptor (OX1R); O43613; OX1R-expressing cells, FRET antagonist read-out; inhibition, % at 6.6 µM; actives 1.8% (n = 330,000); AID 485270; in the data active = inhibition mostly above about 38%, no sharp cut-off; inactive = mostly below about 40%;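 also: 0% = agonist challenge alone and 100% = reference antagonist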
TAAR1 agonist: agonists of human TAAR1 | Q96RJ0 | activation, % at 3 µM | CHO RD-HGA16 TAAR1, Fluo-8 calcium fluorescence; vehicle wells 0%, saturating PEA agonist 100% | actives 0.99% (n = 360,000);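 active = activation above the mean activation of all test compounds in the run plus 3 SD, cut at about 38% in these data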
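test system = CHO RD-HGA16 cells carrying human TAAR1 plus Gα16 | schedule = 17-24 h seeding, 75 min 37 °C dye, 30 min RT | compound dosing = 3 µM single concentration | control set = DMSO and PEA EC100 | replicates = n 1 | signal = Fluo-8 fluorescence, 5 s baseline then 140 s kinetic read | measure = percent activation vs PEA EC100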
Starred values were filed as active, the others as inactive; · = no result given.

SMILES	CHO parental Ca	TAAR1 antag	GPR7 antagonist	OX1R antag-1	OX1R antag-2	TAAR1 agonist
NC(=O)c1nsc(C(=O)N(c2ccccc2)C(C(=O)NC2CCCC2)c2ccc3ncccc3c2)c1N (stereo not given)	-7	51*	-14	-4	17	8
O=C(O)CNC(=O)c1ccc(Sc2ccccc2)c([N+](=O)[O-])c1	0	-5	0	-5	64*	0
Cc1ccc(-n2nnnc2SCc2nnc(-c3ccccc3Br)o2)c(C)c1	25	17	-8	63*	44*	4
CC(C)(CC(=O)N1CCN(c2ccc(Cl)cc2)CC1)CC1=NS(=O)(=O)c2ccccc2N1	75*	64*	-12	46	48	34
COCCCn1cc(CN2CC(N3CCN(C)CC3)CS2(=O)=O)nn1 (stereo not given)	·	-5	·	·	·	1
CCOC(=O)[C@@H]1CSCCS(=O)(=O)N1C(=O)[C@H](Cc1ccccc1)NC(=O)OC(C)(C)C	·	7	·	·	·	1
CCCCC[C@@H](C)N1C[C@@H](COCc2ccccc2)Oc2cc(N3CCC[C@H]3C(N)=O)ccc2S1(=O)=O	·	-38	·	·	·	3
COc1cc(NS(=O)(=O)c2c(C)[nH]c(C)c2C(=O)N2CCCCC2)cc(OC)c1OC	-17	-11	6	-7	17	3
Cc1nn(C)c(Nc2ccc(Br)cc2)c1Br	71*	8	8	40*	50	6
COC(=O)C1=C(C)N(C)C(=NCc2cc(OC)c(OC)c(OC)c2)NC1c1cccc(Cl)c1 (stereo not given)	·	-10	·	·	·	1
CC(CCC(=O)NN)C1CCC2C3CCC4CC(O)CCC4(C)C3CCC12C (stereo not given)	·	-19	·	·	·	5
COc1ccccc1CNC(=O)Nc1nc(C(N)C(C)C)cs1 (stereo not given)	·	2	·	·	·	2
CC(=O)Oc1ccc(Nc2ccccc2)cc1	-1	-17	3	-8	50*	10
CCOc1ccc(N2C(=O)CC(NCCc3ccncc3)C2=O)cc1 (stereo not given)	-8	-1	-11	10	11	9
COc1ccccc1/C=C/C(=O)Nc1cccc(C(C)=O)c1	-20	14	-3	0	60*	7
CC(C)C[C@H]1COc2c(Cl)cccc2S(=O)(=O)N1	·	-4	·	·	·	-1
Cc1cc(C)cc(Cn2c3ccc(NC(=O)NCCc4cccs4)cc3c(=O)n2C)c1	·	59*	·	·	·	42*
O=C(O)c1ccccc1Nc1ccc([N+](=O)[O-])cc1	-10	4	-2	1	10	-2
CCn1c(O)c(N=NC(=O)c2cccs2)c2ccccc21	-25	22	-1	8	76*	4
O=S(=O)(c1ccccc1)N1CCCc2nc(-c3ccccc3)ccc21	·	13	·	·	·	2
Cc1cccc(/C=C/c2onc(C)c2[N+](=O)[O-])n1	-11	-5	·	-12	65*	-1
O=C(CCN1C(=O)C2CC=CCC2C1=O)Nc1nc(-c2ccc(F)c(F)c2)cs1 (stereo not given)	6	60*	·	22	4	31
CC(=O)c1c(C)n([O-])c2ccc(C)cc2[n+]1=O	-4	-19	-2	2	41*	2
FC(F)(F)c1ccccc1-c1nc(-c2ccncc2)no1	-18	8	-18	-16	-1	8
Nc1nc2c(s1)CCc1c-2cnn1-c1ccccc1	-16	·	20	5	61*	·
SMILES	CHO parental Ca	TAAR1 antag	GPR7 antagonist	OX1R antag-1	OX1R antag-2	TAAR1 agonist
COc1cccc(-c2cnc3c(NC(C)=O)cc(-c4cccc(C(=O)NCCN(C)C)c4)cn23)c1	·	5	·	·	·	0
CCOCCCNC1=C(Cl)C(=O)c2ccccc2C1=O	-7	-8	-10	-8	71*	14
Cc1ccc(S(=O)(=O)Nc2ccc(-n3c(C)nc4ccccc4c3=O)cc2)cc1	-15	19	·	-20	14	3
COc1ccc(NC(=O)CN(Cc2ccccc2)Cc2ccccc2)cc1S(N)(=O)=O	-11	15	-7	-10	13	3
Cc1cccc2c1-c1sc(C(=O)Nc3nccs3)cc1CO2	-5	11	-7	-2	50*	5
O=C(CNC(=O)c1ccccc1Cl)N/N=C/c1ccc([N+](=O)[O-])s1	-3	-9	-4	-24	51*	12
Cc1cc(Br)c2c(c1)[C@](O)(c1cn(C)c3ccccc13)C(=O)N2C	·	-25	·	·	·	5
COc1ccc(OC)c(-n2c(SCC(=O)N3CCc4ccccc43)nc3c(c2=O)SCC3)c1	-12	·	-2	-18	39*	·
CC(=O)Nc1cccc(C(=O)OCc2ccc([N+](=O)[O-])cc2)c1	-5	-11	-8	-8	18	1
CCCCOc1ccc(-c2cn3ccccc3n2)cc1[N+](=O)[O-]	-20	-1	-6	-35	21	3
CCCc1cc(-c2ccc(O)c(OCC)c2)c(C#N)c(N)n1	-16	1	-6	-17	38	0
CCOc1ccccc1NC(=O)N1CCCc2ccccc21	·	-30	2	·	·	-3
O=C(Cn1sc2ccccc2c1=O)Nc1ccc(Br)cc1	·	24	·	·	·	39*
Fc1ccccc1NC(=S)NCCc1ccccc1	3	6	-2	-5	19	56*
CC(=O)N(C)c1ccc(NC(=S)Nc2ccccc2)cc1	-16	1	9	-14	13	6
CC1CCCCN1C(=O)CCS(=O)(=O)c1cccc2nonc12 (stereo not given)	14	-31	-4	-1	71*	0
C[C@@H]1NC(=O)c2cc([N+](=O)[O-])cc(I)c2OCC[C@@H](C(=O)NC(CC(=O)O)C(N)=O)NC(=O)[C@H](CC(N)=O)NC1=O (stereo not given in full)	51*	·	3	41	31	·
CCOC(=O)c1cc2c(=O)n3cccc(C)c3nc2n(CC(C)C)c1=NC(=O)c1ccco1	-15	-37	-6	-21	54*	5
O=c1nccc(N/N=C/c2ccccc2O)[nH]1	·	-9	-10	·	·	38*
